Assay outcomes from PubChem.
Compounds with a hit are over-represented: about 6.8% of the library has one in this group of screens.
ALR H2O2 inh: blocks human ALR sulfhydryl oxidase activity | P55789 | purified ALR, DTT oxidation, H2O2 HRP-luminol luminescence | inhibition, % (test concentration not listed) | 3.8% of 290,000 active | AID 485317;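 active = mean replicate inhibition above about 79%, with every replicate also reaching it, limit read from the data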
Target sequence (P55789 whole entry, looked up): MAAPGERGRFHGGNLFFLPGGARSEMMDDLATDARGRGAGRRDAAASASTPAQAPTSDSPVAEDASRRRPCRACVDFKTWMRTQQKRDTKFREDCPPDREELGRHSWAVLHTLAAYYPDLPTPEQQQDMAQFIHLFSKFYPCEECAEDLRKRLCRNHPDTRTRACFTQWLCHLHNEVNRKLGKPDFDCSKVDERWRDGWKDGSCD
HSF-1 act: increases HSF-1 driven luciferase reporter signal | NIH3T3-HGL HSF-1 luciferase reporter, MG132, 8 h; 100% = twice DMSO control signal | activation, % at 9 µM | 1.7% of 300,000 active;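 active = mean replicate activation of at least 50% with a set share of replicates each reaching 50%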;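 also: 0% = median of the neutral control wells and 100% = twice that signal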
AI-2 QS modul: Vibrio harveyi AI-2 quorum sensing modulation; 0.4% of 300,000 active; AID 2094; activity change, % at 7.5 µM; Vibrio harveyi JMH597 AI-2 luminescence/OD600 ratio, 9 h; active compounds read low; strain lacks LuxN and CqsS sensors; 0 = neutral-control median; in the data active = activity change below about -75%, passing the limit was not always enough;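 also: luminescence divided by OD600 gain over 9 h not by final OD600 alone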
core dimer inh: blocks dimerization of HCV core protein. TR-FRET GST/Flag-core106 dimerization, 1536-well. inhibition, % at 5 µM. 0.33% of 300,000 active;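 active = inhibition above the mean of all tested compounds plus 3 SD, set per screening campaign, cut at about 45% in these data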
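System – GST-tagged and Flag-tagged HCV core protein residues 1-106 · Repeats – one well for each compound · Technique – TR-FRET 671 and 617 nm emission · Doses – one concentration, 5 µM, in 0.5% DMSO · Times – 4 h, 22.5 °C incubation · Also added – Eu donor and XL665 acceptor anti-tag antibodies · Measure – percent inhibition of core106 dimerization signal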
HSF1 inhib: HSF1 inhibition | AID 2098 | 0.77% of 300,000 active | activity change, negative = inhibition, % at 7.5 µM (by protocol) | NIH3T3-HGL HSE-luciferase, MG132-induced, luminescence 8 h; active compounds read low;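 active = more than half of replicate wells show activity change below -50%, luminescence cut by over half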;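 also: luciferase reports HSF-1 transcriptional activity via heat shock element; 0% = median of DMSO wells and -100% = zero luminescence signal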
PHOSPHO1 block: blocks human PHOSPHO1 phosphatase activity | Q8TCT1 | recombinant PHOSPHO1, absorbance phosphatase assay | inhibition, % at 13.3 µM | 1.1% of 290,000 active | AID 1565; in the data active = inhibition above about 60%
Target sequence (Q8TCT1 whole entry, looked up): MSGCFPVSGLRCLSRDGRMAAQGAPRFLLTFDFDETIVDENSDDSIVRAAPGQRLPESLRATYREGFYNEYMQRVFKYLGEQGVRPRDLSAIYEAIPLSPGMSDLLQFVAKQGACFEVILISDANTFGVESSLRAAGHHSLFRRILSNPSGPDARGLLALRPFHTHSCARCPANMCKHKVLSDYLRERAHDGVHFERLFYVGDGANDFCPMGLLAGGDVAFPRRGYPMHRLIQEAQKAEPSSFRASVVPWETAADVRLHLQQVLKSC
* hit, by the source's call; ? = inconclusive; · = not tested or not shown.

SMILES	ALR H2O2 inh	HSF-1 act	AI-2 QS modul	core dimer inh	HSF1 inhib	PHOSPHO1 block
CCOC(=O)c1sc(S(C)=O)c2c1CCc1conc1-2 (configuration not stated)	-21	-2	14	-1	-19	-6
N#Cc1ccccc1S(=O)(=O)N1CCN(C(=O)Cc2coc3cc(O)ccc23)CC1	99*	·	·	·	·	·
COc1ccc(NC(=O)CSc2nnc(-c3ccncc3)o2)c(OC)c1	-34	10	17	-4	-3	·
O=C(O)C1CC=CCC1C(=O)Nc1ccc2c(c1)OCCO2 (configuration not stated)	-16	-68	9	-9	-62*	20
COc1cccc(NC(=O)CN2CCSc3ccccc32)c1	100*	7	34	-6	-2	-31
CC(=O)c1cccc(S(=O)(=O)NCC2CCCCC2)c1	-2	3	4	-3	-3	-18
COc1ccccc1N1CCN(C(=O)c2ccc3c(=O)n(Cc4ccco4)c(=S)[nH]c3c2)CC1	0	88*	18	12	49	82*
C=CCN1C(=O)C(Cc2ccc(OC)cc2)S/C1=N/N=C/c1ccco1 (configuration not stated)	-2	-66	0	5	-57*	-7
O=C(Oc1ccc2ccccc2c1)c1cncc(Br)c1	-20	·	0	7	·	-18
COc1cc2c(cc1OC)C(c1ccc(N(C)C)cc1)CC(=O)N2 (configuration not stated)	38	-4	11	5	3	1
COc1ccc(NC(=O)CCN2C(=O)c3ccncc3C2=O)cc1OC	-16	0	7	2	-1	34
CC(=O)Oc1c(C)cc(Cl)cc1C(=O)Nc1ccc([N+](=O)[O-])cc1Cl	0	56*	39	-1	21	-7
Cc1cccc(C(=O)N2CCc3cc(-c4nc(NC(=O)CN5CCCC5)sc4C)ccc32)c1	-8	-1	13	4	3	23
O=C(Cc1cccs1)NCc1ccccc1Br	-11	94*	12	-2	26	22
CC12CN3CC(C)(CN(C1)C3c1ccc(Br)cc1O)C2 (configuration not stated)	99*	-13	12	4	-2	15
CCOC(=O)C1=C(CSc2nc3c(cc2C#N)CCC3)OC(N)=C(C#N)C1c1ccccc1 (configuration not stated)	11	18	13	-1	17	-12
Cc1ccccc1OCC(O)Cn1c(SC(C)C)nc2c1c(=O)[nH]c(=O)n2C (configuration not stated)	-15	13	-6	4	2	91*
Nn1c(SCC(=O)Nc2ccccc2)nnc1C1CCCCC1	-6	2	17	-1	-5	·
Cc1ccc2nc3c(cc(C(=O)NC4CCS(=O)(=O)C4)n3Cc3ccccc3)c(=O)n2c1 (configuration not stated)	-3	-13	22	0	-4	62*
c1ccc(-c2nnc(CSc3nnc(-c4ccncc4)n3Cc3ccco3)o2)cc1	30	5	54	14	1	41
CCS(=O)(=O)c1ncc(Cl)c(C(=O)Nc2ccc(S(=O)(=O)N3CCC(C)CC3)cc2)n1	66	-85	31	14	-85*	10
CCOc1cccc(/C=C2\NC(=S)N(c3ccccc3)C2=O)c1O	?	102*	-9	-18	82	5
COc1ccc(C)cc1NC(=O)NCc1ccco1	-6	-1	22	1	4	61*
O=C(N/N=C/C(Br)=C\c1ccccc1)c1ccc2nc[nH]c2c1	·	125*	36	-8	95	5
COc1ccccc1N1C(=O)Cc2ccccc2C1=O	3	5	21	12	-2	15
SMILES	ALR H2O2 inh	HSF-1 act	AI-2 QS modul	core dimer inh	HSF1 inhib	PHOSPHO1 block
Cc1ccc(OCC(=O)NNC(=S)NC(=O)c2cccs2)c(C)c1	98*	8	32	·	9	23
COC(=O)CSC1=C(C#N)C(c2ccccc2)CC(=O)N1 (configuration not stated)	2	·	-2	-1	·	3
CC1(c2ccc3ccccc3c2)NC(=O)N(CC(=O)N2CCN(c3ccccc3O)CC2)C1=O (configuration not stated)	-4	19	1	29	-1	28
Cc1ccc(-n2ncc3c(=O)n(CC(=O)N4CCN(c5ccccc5)CC4)cnc32)cc1C	4	-6	10	0	-12	38
CNC(=O)c1cc2c(ccc3ccccc32)o1	-12	58*	27	-3	30	-1
CCCc1cc(=O)[nH]c(SCC(=O)Nc2ccc3c(c2)CCC3)n1	-2	-3	22	3	6	-6
CC(C)Oc1cccc(OCCN2C(=O)c3ccccc3C2=O)c1	·	12	17	5	8	55
COc1ccc(-c2[nH]ncc2CN2CCN(c3ccccn3)CC2)c(OC)c1	-5	-13	21	-1	0	60*
CCOc1ccc(OCC(=O)c2c(O)c3ccccc3oc2=O)cc1	5	1	35	0	3	68*
O=C(CCc1ccc(S(=O)(=O)N2CCOCC2)cc1)N/N=C/c1ccc(F)cc1F	5	3	34	-2	-2	4
CCN(CC)CCn1c(=S)[nH]c2ccc(Cl)cc2c1=O	89*	22	3	-1	-3	78*
Cc1ccc(NC(=O)CN(C)C(=O)Cc2ccc(Cl)c(Cl)c2)cc1	·	14	22	1	3	19
C=CCn1c(SCC(=O)c2ccc(O)c(O)c2)nnc1-c1cccc(C)c1	70	·	·	·	·	·
COc1ccc(C=O)cc1CN1CCCN(Cc2ccc(Cl)cc2)S1(=O)=O	-7	-84	-11	9	-80*	46
NNC(=S)Nc1ccccc1Cl	30	-59	15	-3	-53*	-69
Cc1ccn2c(Nc3ccccc3C)c(-c3cccnc3)nc2c1	97*	20	10	3	6	57
CCOC(=O)C1(N(CC)CC)Sc2cc(C)ccc2NC1=O (configuration not stated)	2	3	6	7	-3	41
CCOC(=O)C1CCCN(c2c(NCCCN(C)c3ccccc3)c(=O)c2=O)C1 (configuration not stated)	99*	14	33	-6	-4	-1
O=C(NCc1csc(-c2cccs2)n1)C1CCC1	45	·	21	1	·	7
COc1ccc(C2Nc3ccccc3C(=O)N2Cc2ccco2)cc1COc1ccc(NC(C)=O)cc1 (configuration not stated)	-9	58*	44	21	37	10
Cc1ccc(NC(=O)c2cc(NC(=O)c3ccco3)ccc2N2CCOCC2)cc1	12	-72	51	-1	-64*	5
COc1cc(NC(=O)CN2C(=O)NC3(CCOc4ccccc43)C2=O)cc(OC)c1 (configuration not stated)	-7	·	·	·	·	·
O=C1OCC(CO)(CO)N=C1NNc1ccc(Cl)c(Cl)c1	100*	-2	14	-5	-12	6
